# Measured values pooled from the literature.
# Protocols differ between the studies behind these lines.
# PIK3CA E542K: Phosphatidylinositol 4,5-bisphosphate 3-kinase catalytic subunit alpha isoform (PIK3CA, Homo sapiens, UniProt P42336, E542K)
# PIK3CA: Phosphatidylinositol 4,5-bisphosphate 3-kinase catalytic subunit alpha isoform (PIK3CA, Homo sapiens, UniProt P42336)
# PIK3CA E545K: Phosphatidylinositol 4,5-bisphosphate 3-kinase catalytic subunit alpha isoform (PIK3CA, Homo sapiens, UniProt P42336, E545K)
target,observed,mode,method,tested at,endpoint,value,SMILES
PIK3CA E542K,binding,,,0.1 µM,remaining binding,68%,C1=C/COCc2cc(ccc2OCCN2CCCC2)Nc2nccc(n2)-c2cccc(c2)COC/1
PIK3CA,cell-free assay,,competition with immobilised ligand,25 µM,remaining binding,92%,N#Cc1ccc(NC(=O)Nc2ccccc2)cc1
PIK3CA E545K,enzyme activity,inhibitor,,1 µM,inhibition,0%,CO[C@@H]1[C@H](N(C)C(=O)c2ccccc2)C[C@H]2O[C@]1(C)n1c3ccccc3c3c4c(c5c6ccccc6n2c5c31)C(=O)NC4
PIK3CA E542K,binding,,,1 µM,remaining binding,92%,COc1ccc2[nH]c3c4[nH]c5ccc(OC)cc5c4c4c(c3c2c1)C(=O)NC4=O
"Phosphatidylinositol 4,5-bisphosphate 3-kinase catalytic subunit alpha isoform, with p85 (PIK3CA, Homo sapiens, UniProt P42336)",enzyme activity,inhibitor,,1 µM,activity vs control,98.5%,CC(C)S(=O)(=O)c1ccc2nccc(Nc3ccc4sc(C5CCCC5)nc4c3)c2c1
PIK3CA,cell-free assay,,,1 µM,remaining signal,100%,C#Cc1cnc(Nc2ccnc(CO)c2)nc1Nc1ccccc1S(C)(=O)=NC#N (stereo not shown)
PIK3CA E542K,binding,,competition with immobilised ligand,0.5 µM,remaining binding,96%,CCCCC(=O)Nc1ccc(-c2ccc3ncn(CCC)c(=O)c3c2)cn1
"Phosphatidylinositol 4,5-bisphosphate 3-kinase catalytic subunit alpha isoform (PIK3CA, Homo sapiens, UniProt P42336, Q546K)",enzyme activity,inhibitor,,1 µM,inhibition,38%,CC#CC(=O)N1CCC[C@H]1c1nc(-c2ccc(C(=O)Nc3ccccn3)cc2)c2c(N)nccn12
"Phosphatidylinositol 4,5-bisphosphate 3-kinase catalytic subunit alpha isoform (PIK3CA, Homo sapiens, UniProt P42336, M1043I)",binding,,,1 µM,remaining binding,100%,CN1CCN(C(=O)c2ccc(NC(=O)Nc3ccc(N(C)c4ccnc(Nc5ccc(CS(C)(=O)=O)cc5)n4)cc3)cc2)CC1
"Phosphatidylinositol 4,5-bisphosphate 3-kinase catalytic subunit alpha isoform (PIK3CA, Homo sapiens, UniProt P42336, C420R)",enzyme activity,inhibitor,,1 µM,inhibition,28%,C=CC(=O)N1CCC[C@@H](n2nc(-c3ccc(Oc4ccccc4)cc3)c3c(N)ncnc32)C1
"Phosphatidylinositol 4,5-bisphosphate 3-kinase catalytic subunit alpha isoform (PIK3CA, Homo sapiens, UniProt P42336, H1047L)",binding,,,1 µM,remaining binding,98%,Cc1ccc(NC(=O)c2ccnc(C(F)(F)F)c2)cc1-c1cc(OCCO)nc(N2CCOCC2)c1
PIK3CA,enzyme activity,inhibitor,,1 µM,inhibition,0%,C=CC(=O)N1CCC([C@@H]2CCNc3c(C(N)=O)c(-c4ccc(Oc5ccccc5)cc4)nn32)CC1
PIK3CA E545K,cell-free assay,,,1 µM,remaining signal,100%,C[C@H]1CC[C@H](n2c3cnccc3c3cnc(Nc4ccc5c(n4)CCN(C(=O)CO)C5)nc32)CC1
